Screening data deposited in PubChem BioAssay by Johns Hopkins Ion Channel Center.
An excerpt weighted towards active compounds, which were near 3.7% of everything screened.
KCNQ1 act – potentiators or activators of KCNQ1 channel, primary screen, cell-based, thallium flux, high-throughput | Potassium voltage-gated channel subfamily KQT member 1 (Homo sapiens), P51787 | CHO-K1 KCNQ1, thallium flux FluxOR fluorescence; hits give high values | B-score at 10 µM | 310,000 tested, 0.35% active | AID 2648, 2010;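 active = fluorescence ratio B-score, a plate-corrected score, at least three library SD, with initial intensity B-score within 5 SD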
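Schedule – 37 °C overnight plating, 90-min dark dye load, 20-min compound pretreatment · System – stable KCNQ1 CHO-K1 line · Probe or stimulus – thallium- and potassium-containing depolarizing buffer · Measured by – kinetic FluxOR fluorescence, 10 s baseline plus 110 s post-stimulus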
Kir21 inh – inhibitors of mouse Kir2.1 inward-rectifier potassium channel | AID 1672, 2009 | Inward rectifier potassium channel 2 (Mus musculus), P35561 | B-score at 10 µM | HEK293-Kir2.1, FluxOR thallium flux fluorescence; hits give low values | 310,000 tested, 0.85% active;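 active = fluorescence ratio B-score at or below minus 3 SD of library scores, with starting-brightness B-score within 2 SD, cut at about -4.2 in these data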;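 also: channel flux triggered by added potassium and thallium sulfate stimulus; B-score of peak minus minimum fluorescence over baseline after thallium stimulus; more negative B-score means stronger Kir2.1 block with less thallium influx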
Target sequence (P35561 whole entry, looked up): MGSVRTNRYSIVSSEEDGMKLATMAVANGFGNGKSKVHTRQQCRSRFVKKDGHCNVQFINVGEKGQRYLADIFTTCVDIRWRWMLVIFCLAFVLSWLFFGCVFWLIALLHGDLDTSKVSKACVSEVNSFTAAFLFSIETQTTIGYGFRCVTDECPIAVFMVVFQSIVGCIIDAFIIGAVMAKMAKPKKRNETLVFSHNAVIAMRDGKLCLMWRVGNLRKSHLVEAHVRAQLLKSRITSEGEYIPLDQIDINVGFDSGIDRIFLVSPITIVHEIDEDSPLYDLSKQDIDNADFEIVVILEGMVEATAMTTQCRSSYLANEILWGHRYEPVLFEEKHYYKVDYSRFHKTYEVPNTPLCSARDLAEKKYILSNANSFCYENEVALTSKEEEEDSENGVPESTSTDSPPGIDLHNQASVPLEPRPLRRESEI
hERG rescue – hERG rescue from dofetilide block, primary screen, cell-based, CHO-hERG, FluxOR thallium flux, dofetilide IC70. Voltage-gated inwardly rectifying potassium channel KCNH2 (Homo sapiens), Q12809. dofetilide IC70 present. activation (rescue from dofetilide block), less the hit threshold, % at 10 µM. 310,000 tested, 0.51% active;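 active = activation above the mean of controls blocked by dofetilide plus 5 SD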;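 also: thallium influx through hERG after potassium depolarization seen as dye fluorescence rise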
KCNK3 inh – human KCNK3 channel inhibitors, primary screen, CHO cells, FluxOR thallium flux, B-score; Potassium channel subfamily K member 3 (Homo sapiens), O14649; FluxOR fluorescence; hits give low values; B-score at 10 µM; 340,000 tested, 0.84% active; AID 602410, 2012;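 active = B-score under library mean minus 4 SD, starting fluorescence ratio at most library mean plus 5 SD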;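 also: more negative B-score means stronger inhibition of thallium flux through KCNK3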
KCNK9 inh – KCNK9 potassium channel inhibitors, primary screen, HEK293 cells, thallium flux | B-score at 10 µM | AID 488922, 2010 | 310,000 tested, 1.2% active | Potassium channel subfamily K member 9 (Homo sapiens), Q9NPC2 | FluxOR thallium flux fluorescence; hits give low values;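 active = ratio B-score over 3 SD below the library mean, with starting fluorescence within 5 SD of its mean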;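 also: negative B-score means less thallium flux so channel inhibition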
KCNQ1 block – inhibitors of human KCNQ1 channel, primary screen, cell-based, thallium flux, high-throughput; CHO-K1 KCNQ1, FluxOR thallium flux fluorescence; hits give high values; 310,000 tested, 1.3% active; B-score at 10 µM;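 active = compounds whose thallium flux B-score, printed positive for inhibition, exceeds three library SD while starting fluorescence stays within three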;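 also: channel opened by potassium depolarization with thallium stimulus after 20 min compound exposure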
KCNK3 inh conf – retest of human KCNK3 channel inhibitors, confirmation, CHO cells, FluxOR thallium flux, triplicate | ratio percent of control, % at 10 µM | 2,400 tested, 99% active | AID 651638, 2012 | shares compounds with KCNK3 inh | FluxOR fluorescence; 0% buffer, 100% carvedilol maximal block;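 active = ratio percent of control, averaged over triplicates, above buffer control mean plus 5 SD, cut at about 64% in these data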;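 also: ratio is the fluorescence rise from min to max over baseline after thallium stimulus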
KCNK3 noninduced – thallium flux inhibition in non-induced cells, primary screen, counter-screen for KCNK3 inhibitor project, cell-based, non-induced KCNK3 line, FluxOR thallium, triplicate | AID 651747, 2012 | shares compounds with KCNK3 inh | 2,400 tested, 40% active | non-induced KCNK3 parental cells; hits give low values | thallium flux ratio (lower = more inhibition) at 10 µM;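 active = thallium flux ratio, averaged over three wells, more than 5 SD below the buffer control mean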;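 also: host cells are CHO cells without KCNK3 induction; ratio is peak minus trough fluorescence over baseline then normalized to buffer controls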
Active calls of the source: *; i = inactive; x = no result shown.

SMILES	KCNQ1 act	Kir21 inh	hERG rescue	KCNK3 inh	KCNK9 inh	KCNQ1 block	KCNK3 inh conf	KCNK3 noninduced
CCc1ccc(NC(=O)NC2CCCCCCC2)cc1	i	-0.14	-7.3	-9.38*	i	i	125.0*	0.125*
CC1CCN(C(=O)c2ccc(-c3ccccc3Cl)o2)CC1	i	-1.65	-19.8	-9.18*	i	i	122.7*	0.14*
CCn1c(SCC(=O)Nc2cccc(C)n2)nc2c1c(=O)n(C)c(=O)n2C	i	-2.1	-15.2	i	i	i	x	x
Cc1ccc(C(=O)c2cnc3ccccc3c2-c2ccccc2)cc1	i	-0.37	-5.5	-9.78*	i	i	117.7*	0.127*
COc1ccc(Cl)cc1NC(=O)N1CCN(c2ccccc2OC)CC1	i	-0.07	-12.6	-10.8*	i	i	81.7*	i
O=C(CSc1ccccc1Cl)N1CCC(c2nc3ccccc3s2)CC1	i	1.16	-7.6	-9.83*	i	i	107.3*	i
O=C(c1ccc(-c2ccccc2)cc1)N1CCN(c2ccccc2F)CC1	i	0.93	-8.9	-9.15*	i	i	108.0*	i
CCCNC(=O)c1c(N)n(-c2cc(OC)cc(OC)c2)c2nc3ccccc3nc12	i	1.95	-9.0	-9.18*	i	i	125.0*	i
COc1ccc(NC(=O)C2CCCN(CCCc3ccccc3)C2)cc1OCC(C)C (stereo not given)	i	-0.8	-10.4	-9.78*	i	i	98.7*	i
O=S1(=O)CCOCCCN1Cc1cccc(C(F)(F)F)c1	i	-1.19	-6.6	i	i	i	x	x
CC(C)NC(=O)c1cnc(N2CCN(c3ccccn3)CC2)c2ccccc12	i	2.15	-3.3	i	i	i	x	x
c1ccc(-c2nc(-n3nc4ccccc4n3)nc3ccccc23)cc1	i	1.28	-13.5	-14.4*	-7.92*	i	87.7*	0.153*
O=C(c1ccc(COc2ccc3c(c2)CCC3)o1)N1CCN(c2ccccc2)CC1	i	-0.39	-4.5	i	i	i	x	x
O=C(NC1CCN(C(=S)Nc2ccccc2)CC1)C1CCCCC1	i	0.72	-8.9	i	i	i	x	x
Cc1noc(C)c1-c1nc(CSc2ccccc2)no1	i	-0.94	-10.2	i	i	i	x	x
COc1cccc(O)c1CN1CCC(C(=O)Nc2ccc(-c3cccc(C)c3)cc2)CC1	i	0.73	-22.1	-11.3*	i	6*	124.7*	i
CCOc1ccc(N(C)S(=O)(=O)c2ccc(-c3cc(C)no3)s2)cc1	i	0.65	-6.4	i	i	i	x	x
O=C(Nc1ccccc1N1CCCCC1)c1ccc(OC(F)F)cc1	i	0.33	-1.0	-12.2*	-7.28*	i	92.3*	i
COc1cc(NC(=O)CSCC(=O)Nc2cccc(C(F)(F)F)c2)c(Cl)cc1Cl	i	-1.65	-12.0	-11*	i	7*	114.7*	i
COc1ccc(/C=C/C(=O)OCc2cccc([N+](=O)[O-])c2)cc1	i	-1.31	-24.1	-9.59*	i	i	95.3*	0.14*
Cc1onc(-c2ccccc2)c1-c1csc(COc2ccccc2)n1	i	1.05	-11.7	-11.8*	-7.76*	i	96.0*	0.139*
CSc1nc2c(c(=O)[nH]1)C(c1ccc(C(F)(F)F)cc1)CC(=O)N2 (stereo not given)	i	0.07	-5.0	i	i	i	x	x
CC(CC(=O)Nc1cccc(Cl)c1)c1ccccc1 (stereo not given)	i	0.23	-14.7	i	i	i	x	x
Oc1cnc2ccccc2c1CN1CCOCC1	i	0.83	-1.5	-8.95*	i	i	81.7*	i
c1ccc(-c2nc(N3CCCCCC3)nc(-n3ccnc3)n2)cc1	i	0.73	-11.2	-10*	-6.97*	i	121.7*	i
SMILES	KCNQ1 act	Kir21 inh	hERG rescue	KCNK3 inh	KCNK9 inh	KCNQ1 block	KCNK3 inh conf	KCNK3 noninduced
Oc1ccc(NCc2cccc(OCc3ccc(F)cc3)c2)cc1	i	1.46	-22.8	i	i	i	x	x
NC(=O)c1ccc(C(=O)N/N=C/c2cccc(Oc3ccccc3)c2)cc1	i	-0.51	-13.3	i	i	i	x	x
C/C(=N\OC(=O)NC1CCCCC1)c1sc(-c2ccccc2)nc1C	i	0.37	-12.0	-10.8*	i	i	113.0*	0.14*
COc1ccc(CNC(=O)CCNS(=O)(=O)c2cc(Br)cnc2N)cc1	i	-0.69	-7.7	i	i	i	x	x
O=c1c2ccccc2oc2c1oc1ccccc12	x	x	x	i	x	x	x	x
O=C(Nc1cccc(F)c1)c1ccc(Br)o1	i	-0.36	-6.9	i	i	i	x	x
O=S(Cc1ccc(Br)cc1)Cc1nnc(SCc2ccc(Cl)cc2)n1-c1ccccc1 (stereo not given)	i	-0.25	-7.1	-10.3*	i	i	98.3*	i
CCc1ccccc1NC(=S)NCCSc1ccc(Cl)cc1	i	0.45	-15.8	i	i	i	x	x
COCC(C)n1c(SCc2cc(C(=O)OC)c(C)o2)nc2ccccc2c1=O (stereo not given)	i	-1.31	-12.2	-8.88*	i	i	90.0*	i
COC(=O)C1=C(C)N(Cc2ccccc2)C(=NCc2cccc(Cl)c2)N[C@H]1c1ccccc1	x	x	x	i	x	x	x	x
Cc1ccc(S(=O)(=O)N(C)C)cc1NC(=O)C(C)N(C)CCOc1ccc(Cl)cc1 (stereo not given)	i	-0.01	-10.1	-9.37*	i	i	78.7*	i
COc1ccccc1-c1cc(C(=O)N2CCc3ccccc3C2)c2ccccc2n1	i	0.01	-17.8	x	i	i	x	x
